Published values pooled from the literature.
Compare with care: the assays were run in different laboratories.

| SMILES | species | matrix | route | dose | notes | endpoint | value |
| --- | --- | --- | --- | --- | --- | --- | --- |
| COc1ccc2c(c1)CN(C(=O)CCN1CCC(Cc3ccccc3)CC1)CC[S@@+]2[O-] | male human | plasma | intravenous | 0.01 mg/kg | healthy volunteers | clearance | 235 mL/min |
| CC(C)n1c(C2CCNCC2)nc2c([N+](=O)[O-])c(Br)c(Br)cc21 | human | urine | oral | 75 mg | single dose | renal clearance | 13.7 mL/min |
| CN(C)C(=O)c1cc2cnc(Nc3ccc(N4CCNCC4)cn3)nc2n1C1CCCC1 | human | plasma | oral |  | multiple doses, steady state, patients | CL/F | 343 mL/min |
| COc1ccc(F)cc1C(=O)NCc1ccc(-c2nn([C@@H](C)C(F)(F)F)c(N)c2C(N)=O)cc1 | male human | urine | oral | 200 mg |  | renal clearance | 4.83 mL/min |
| CN1CCC(COc2cnc(-c3cccc(Cn4nc(-c5cccc(C#N)c5)ccc4=O)c3)nc2)CC1 | human | plasma | intravenous |  | single dose | clearance | ~3 mL/min/kg |
| CC(C)C[C@H](NC(=O)[C@H](CC(C)C)NC(=O)[C@H](Cc1c[nH]c2ccccc12)NC(=O)[C@H](CCC(=O)O)NC(=O)[C@@H](NC(=O)[C@H](Cc1ccccc1)NC(=O)[C@H](CCC(=O)O)NC(=O)[C@H](CCCCNC(=O)COCCOCCNC(=O)COCCOCCNC(=O)CC[C@H](NC(=O)CCCCCCCCCCCCCCCCCCC(=O)O)C(=O)O)NC(=O)[C@H](C)NC(=O)[C@H](CCCCN)NC(=O)[C@H](CCCCN)NC(=O)[C@H](CCC(=O)O)NC(=O)[C@H](CC(=O)O)NC(=O)[C@H](CC(C)C)NC(=O)[C@H](Cc1ccc(O)cc1)NC(=O)[C@H](CCCCN)NC(=O)[C@H](CO)NC(=O)[C@H](Cc1ccc(O)cc1)NC(=O)[C@H](CC(=O)O)NC(=O)[C@H](CO)NC(=O)[C@@H](NC(=O)[C@H](Cc1ccccc1)NC(=O)[C@@H](NC(=O)CNC(=O)[C@H](CCC(N)=O)NC(=O)C(C)(C)NC(=O)[C@@H](N)Cc1c[nH]cn1)[C@@H](C)O)[C@@H](C)O)C(C)C)C(=O)N[C@@H](CCC(=O)O)C(=O)NCC(=O)NCC(=O)N1CCC[C@H]1C(=O)N[C@@H](CO)C(=O)N[C@@H](CO)C(=O)NCC(N)=O | human | plasma | subcutaneous | 16 mg | multiple doses, once daily, steady state, patients | CL/F | 0.333 mL/min |
| C[C@@H](Oc1ccc(S(C)(=O)=O)cc1C(=O)N1C[C@@H]2C[C@]2(c2cc(C(F)(F)F)on2)C1)C(F)(F)F | human | plasma | oral | 10 mg | single dose, fed | CL/F | 73.1 mL/min |
| OC[C@H]1O[C@@H](c2cc(Cc3ccc(C4CC4)cc3)c(Cl)c3c2CCO3)[C@H](O)[C@@H](O)[C@@H]1O | human | plasma | oral | 0.3 mg | single dose, fed, healthy volunteers | CL/F | 173 mL/min |
